Assay results published in ChEMBL document CHEMBL4725369, “Multicomponent Synthesis, Binding Mode, and Structure-Activity Relationship of Selective Histone Deacetylase 6 (HDAC6) Inhibitors with Bifurcated Capping Groups” (J Med Chem, 2020).
pIC50: −log10 of the molar value. Active and inactive are the calls of the source. The rule behind the calls is not given here.

Key:
Histone deacetylase 1 = Histone deacetylase 1 (Homo sapiens, UniProt Q13547); assay: Inhibition of human recombinant HDAC1 using ZMAL (Z-Lys(Ac)-AMC) fluorogenic substrate incubated for 90 mins by fluorescence based assay
[1] = target: T1, Protein deacetylase HDAC6 (Homo sapiens, UniProt Q9UBN7); assay: Inhibition of human recombinant HDAC6 using ZMAL (Z-Lys(Ac)-AMC) fluorogenic substrate incubated for 90 mins by fluorescence based assay
T1 sequence (Q9UBN7 whole entry): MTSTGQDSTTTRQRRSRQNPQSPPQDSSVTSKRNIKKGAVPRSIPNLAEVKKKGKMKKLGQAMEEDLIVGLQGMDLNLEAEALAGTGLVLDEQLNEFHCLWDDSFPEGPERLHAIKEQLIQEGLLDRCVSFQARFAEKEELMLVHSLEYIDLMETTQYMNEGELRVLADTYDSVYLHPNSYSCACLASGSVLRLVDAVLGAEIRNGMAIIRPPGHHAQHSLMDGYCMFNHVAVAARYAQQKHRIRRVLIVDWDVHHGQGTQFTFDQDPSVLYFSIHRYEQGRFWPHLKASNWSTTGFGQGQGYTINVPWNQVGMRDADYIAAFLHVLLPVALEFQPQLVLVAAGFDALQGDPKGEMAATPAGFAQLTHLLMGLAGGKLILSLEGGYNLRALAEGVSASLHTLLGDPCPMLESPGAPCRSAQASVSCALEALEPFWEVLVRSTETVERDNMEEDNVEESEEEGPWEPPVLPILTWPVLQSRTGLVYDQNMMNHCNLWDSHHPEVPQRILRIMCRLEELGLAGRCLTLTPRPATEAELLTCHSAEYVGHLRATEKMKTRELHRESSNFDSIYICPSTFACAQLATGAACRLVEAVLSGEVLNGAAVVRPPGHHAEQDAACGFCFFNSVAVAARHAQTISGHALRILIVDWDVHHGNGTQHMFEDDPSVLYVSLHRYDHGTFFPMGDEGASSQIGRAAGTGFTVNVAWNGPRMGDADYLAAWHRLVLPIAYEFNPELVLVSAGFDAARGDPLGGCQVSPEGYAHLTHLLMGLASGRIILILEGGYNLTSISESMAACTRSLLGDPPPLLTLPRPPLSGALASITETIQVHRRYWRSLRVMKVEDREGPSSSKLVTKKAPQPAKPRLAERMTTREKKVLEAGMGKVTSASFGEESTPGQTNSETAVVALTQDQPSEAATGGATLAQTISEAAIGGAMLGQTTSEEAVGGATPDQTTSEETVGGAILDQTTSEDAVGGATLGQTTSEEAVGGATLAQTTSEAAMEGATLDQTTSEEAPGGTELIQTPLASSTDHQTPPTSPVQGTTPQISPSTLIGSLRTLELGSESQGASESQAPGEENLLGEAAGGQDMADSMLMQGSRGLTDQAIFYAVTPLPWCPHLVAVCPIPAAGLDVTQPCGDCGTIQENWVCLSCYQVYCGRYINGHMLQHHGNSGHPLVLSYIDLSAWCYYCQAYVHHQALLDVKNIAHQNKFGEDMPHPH

Histone deacetylase 2 = Histone deacetylase 2 (Homo sapiens, UniProt Q92769); assay: Inhibition of human recombinant HDAC2 using ZMAL (Z-Lys(Ac)-AMC) fluorogenic substrate incubated for 90 mins by fluorescence based assay
Outline: (§1)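 Enzyme was incubated with compound and ZMAL substrate (21.43 μM stock in assay buffer) for 90 min at 37 °C. Trypsin development followed for 30 min at 37 °C, then fluorescence at ex 355/em 460 nm. Duplicates, at least two independent experiments.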

Histone deacetylase 3 = Histone deacetylase 3 (Homo sapiens, UniProt O15379); assay: Inhibition of human recombinant HDAC3 using ZMAL (Z-Lys(Ac)-AMC) fluorogenic substrate incubated for 90 mins by fluorescence based assay; outline: as §1
Histone deacetylase 4 = Histone deacetylase 4 (Homo sapiens, UniProt P56524); assay: Inhibition of human recombinant HDAC4 using Boc-Lys-(epsilon-Tfa)-AMC fluorogenic substrate incubated for 90 mins by fluorescence based assay
Outline: (§2)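 Human recombinant HDAC4 or HDAC8, 20 ng per well, in Tris-HCl pH 8.0 buffer with 1 mg/mL BSA. Enzyme was preincubated 5 min with inhibitor, then started with Boc-Lys(ε-Tfa)-AMC, 100 μM for HDAC4 or 60 μM for HDAC8. […] Fluorescence ex 355/em 460 nm was read 15 min later.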

Histone deacetylase 8 = target: T2, Histone deacetylase 8 (Homo sapiens, UniProt Q9BY41); assay: Inhibition of human recombinant HDAC8 using Boc-Lys-(epsilon-Tfa)-AMC fluorogenic substrate incubated for 90 mins by fluorescence based assay; outline: as §2
T2 sequence (Q9BY41 whole entry): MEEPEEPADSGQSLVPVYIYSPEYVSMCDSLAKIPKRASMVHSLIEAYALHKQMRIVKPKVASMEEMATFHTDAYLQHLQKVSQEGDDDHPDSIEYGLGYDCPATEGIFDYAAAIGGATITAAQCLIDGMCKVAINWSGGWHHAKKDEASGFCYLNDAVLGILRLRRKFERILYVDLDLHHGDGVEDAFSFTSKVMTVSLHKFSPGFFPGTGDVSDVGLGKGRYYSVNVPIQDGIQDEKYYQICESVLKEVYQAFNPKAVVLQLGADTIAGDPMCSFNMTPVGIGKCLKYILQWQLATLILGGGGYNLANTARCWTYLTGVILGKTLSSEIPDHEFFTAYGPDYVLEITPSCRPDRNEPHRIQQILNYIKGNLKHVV

[2] = Intrinsic clearance in human liver microsomes; type: ADME, Microsome
[3] = Intrinsic clearance in mouse liver microsomes; type: ADME, Microsome
[4] = target: T3, Protein deacetylase HDAC6 (Homo sapiens) (UniProt Q9UBN7); assay: Inhibition of HDAC6 in human HL60 cells assessed as induction of alpha-tubulin acetylation at 2.5 to 5 uM incubated for 24 hrs by immunoblot analysis; type: cell-based; conditions: HL-60, dose microM 2.5-5, time […]
T3 sequence (whole entry): T1 sequence (Q9UBN7 whole entry)

[5] = target: Class 1 histone deacetylase (Homo sapiens) (UniProt Q13547+O15379+Q92769+Q9BY41); assay: Inhibition of class-1 HDAC in human HL60 cells assessed as induction of histone H3 acetylation at 2.5 to 5 uM incubated for 24 hrs by immunoblot analysis; type: cell-based; conditions: HL-60, dose microM 2.5-5, time […]
TALL-1 = assay: Cytotoxicity in human TALL-1 cells assessed as reduction in cell viability incubated for 72 hrs by cell-Titer-Glo luminescent cell viability assay; type: cell-based; conditions: TALL-1, 72 h
Outline: (§3)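 Leukaemia lines kept in RPMI 1640 with 20% FCS (SUP-B15 in McCoy's 5A with 20% FCS). Compound dispensed digitally at increasing concentrations from 1 μM to 50 μM. Viability read by CellTiter-Glo luminescence after 72 h. Raw data were normalized to controls and IC50 was fitted by sigmoid nonlinear regression.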

CCRF-HSB-2 [6] = assay: Cytotoxicity in human CCRF-HSB-2 cells assessed as reduction in cell viability incubated for 72 hrs by cell-Titer-Glo luminescent cell viability assay; type: cell-based; conditions: CCRF-HSB-2, 72 h; outline: as §3
MOLT-4 = assay: Cytotoxicity in human MOLT-4 cells assessed as reduction in cell viability incubated for 72 hrs by cell-Titer-Glo luminescent cell viability assay; type: cell-based; conditions: MOLT-4, 72 h
Outline: (§4)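 Cells were exposed in 384-well format to a digitally dispensed concentration series of 1–50 μM. Viability was read by CellTiter-Glo luminescence after 72 h. Data were normalized to controls, and IC50 came from nonlinear regression of a sigmoid dose curve. K562 was maintained in RPMI 1640 with 10% FCS at 37 °C and 5% CO2. MOLT-4 was maintained in RPMI 1640 with 20% FCS.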

Jurkat = assay: Cytotoxicity in human Jurkat cells assessed as reduction in cell viability incubated for 72 hrs by cell-Titer-Glo luminescent cell viability assay; type: cell-based; outline: as §3
SUP-B15 = assay: Cytotoxicity in human SUP-B15 cells assessed as reduction in cell viability incubated for 72 hrs by cell-Titer-Glo luminescent cell viability assay; type: cell-based; conditions: SUP-B15, 72 h; outline: as §3
K562 = assay: Cytotoxicity in human K562 cells assessed as reduction in cell viability incubated for 72 hrs by cell-Titer-Glo luminescent cell viability assay; type: cell-based; conditions: K562, 72 h; outline: as §4
HL-60 [7] = assay: Induction of apoptosis in human HL-60 cells at 2.5 to 5 uM incubated for 24 hrs by Annexin V and PI staining based FACS analysis; type: cell-based; conditions: hl-60, 24 h, dose 2.5-5 µM
Outline: (§5)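 HL60 cells in RPMI 1640 with 10% FCS at 37°C, 5% CO2. Cells were exposed to test compound at 2.5 or 5 μM, alone or combined with bortezomib, for 24 h. Annexin V/propidium iodide staining was read by FACS; n=3, with paired two-tailed Student's t-test.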

HL-60 [8] = assay: Potentiation of bortezomib-induced apoptosis in human HL-60 cells assessed as increase in number of late apoptotic/dead cells at 2.5 to 5 uM incubated for 24 hrs in presence of 0.6 to 1.2 nM bortezomib- by Annexin V and PI staining based FACS analysis; type: functional, cell-based; conditions: dose microM 2.5-5, time […]; outline: as §5
CCRF-HSB-2 [9] = assay: Cytotoxicity in human CCRF-HSB-2 cells assessed as reduction in cell viability at 2.5 to 5 uM incubated for 72 hrs by cell-Titer-Glo luminescent cell viability assay; type: cell-based; conditions: ccrf-hsb-2, 72 h, dose 2.5-5 µM
Outline: (§6)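 HSB-2 cells in RPMI 1640 with 20% FCS on a semi-automated combination platform. Test compound was fixed at 2.5 or 5 μM, alone or with chemotherapeutics and glucocorticoids dispensed at 10 nM-25 μM. Viability read by CellTiter-Glo luminescence after 72 h.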

CCRF-HSB-2 [10] = assay: Potentiation of epirubicin-induced cytotoxicity in human CCRF-HSB-2 cells assessed as reduction in cell viability at 2.5 to 5 uM incubated for 72 hrs in presence of 10 nM epirubicin1 by cell-Titer-Glo luminescent cell viability assay; type: functional, cell-based; conditions: dose microM 2.5-5, time 72.0 hrs; outline: as §6
CCRF-HSB-2 [11] = assay: Potentiation of […]-induced cytotoxicity in human CCRF-HSB-2 cells assessed as reduction in cell viability at 2.5 to 5 uM incubated for 72 hrs in presence of 10 nM daunorubicin by cell-Titer-Glo luminescent cell viability assay; type: functional, cell-based; conditions: dose microM 2.5-5, time 72.0 hrs; outline: as §6

Chain of Histone deacetylase 1 (Q13547 whole entry): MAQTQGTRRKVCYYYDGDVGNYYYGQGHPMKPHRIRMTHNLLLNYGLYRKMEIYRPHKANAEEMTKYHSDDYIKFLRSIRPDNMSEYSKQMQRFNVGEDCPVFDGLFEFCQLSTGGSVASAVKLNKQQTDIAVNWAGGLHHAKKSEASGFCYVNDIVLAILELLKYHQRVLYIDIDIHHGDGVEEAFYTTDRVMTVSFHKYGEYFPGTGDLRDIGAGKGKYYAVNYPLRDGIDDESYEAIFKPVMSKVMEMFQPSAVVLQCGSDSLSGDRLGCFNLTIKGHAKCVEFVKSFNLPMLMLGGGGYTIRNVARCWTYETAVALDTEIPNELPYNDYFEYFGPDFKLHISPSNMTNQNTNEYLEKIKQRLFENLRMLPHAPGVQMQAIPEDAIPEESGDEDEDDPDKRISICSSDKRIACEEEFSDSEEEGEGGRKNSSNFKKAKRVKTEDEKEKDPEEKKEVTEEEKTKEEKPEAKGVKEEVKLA
Chain of Histone deacetylase 3 (O15379 whole entry): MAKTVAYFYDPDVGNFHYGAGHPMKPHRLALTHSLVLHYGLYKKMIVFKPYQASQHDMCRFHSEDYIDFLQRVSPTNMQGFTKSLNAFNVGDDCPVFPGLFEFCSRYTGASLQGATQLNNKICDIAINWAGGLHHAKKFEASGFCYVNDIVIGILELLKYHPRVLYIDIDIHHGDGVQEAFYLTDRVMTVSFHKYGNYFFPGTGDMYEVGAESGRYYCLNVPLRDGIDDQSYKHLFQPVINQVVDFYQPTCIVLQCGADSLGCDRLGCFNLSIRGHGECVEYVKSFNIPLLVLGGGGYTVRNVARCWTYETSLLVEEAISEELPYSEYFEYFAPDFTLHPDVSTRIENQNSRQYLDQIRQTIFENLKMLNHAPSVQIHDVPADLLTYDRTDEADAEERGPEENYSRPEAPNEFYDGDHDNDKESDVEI
Chain of Histone deacetylase 4 (P56524 whole entry): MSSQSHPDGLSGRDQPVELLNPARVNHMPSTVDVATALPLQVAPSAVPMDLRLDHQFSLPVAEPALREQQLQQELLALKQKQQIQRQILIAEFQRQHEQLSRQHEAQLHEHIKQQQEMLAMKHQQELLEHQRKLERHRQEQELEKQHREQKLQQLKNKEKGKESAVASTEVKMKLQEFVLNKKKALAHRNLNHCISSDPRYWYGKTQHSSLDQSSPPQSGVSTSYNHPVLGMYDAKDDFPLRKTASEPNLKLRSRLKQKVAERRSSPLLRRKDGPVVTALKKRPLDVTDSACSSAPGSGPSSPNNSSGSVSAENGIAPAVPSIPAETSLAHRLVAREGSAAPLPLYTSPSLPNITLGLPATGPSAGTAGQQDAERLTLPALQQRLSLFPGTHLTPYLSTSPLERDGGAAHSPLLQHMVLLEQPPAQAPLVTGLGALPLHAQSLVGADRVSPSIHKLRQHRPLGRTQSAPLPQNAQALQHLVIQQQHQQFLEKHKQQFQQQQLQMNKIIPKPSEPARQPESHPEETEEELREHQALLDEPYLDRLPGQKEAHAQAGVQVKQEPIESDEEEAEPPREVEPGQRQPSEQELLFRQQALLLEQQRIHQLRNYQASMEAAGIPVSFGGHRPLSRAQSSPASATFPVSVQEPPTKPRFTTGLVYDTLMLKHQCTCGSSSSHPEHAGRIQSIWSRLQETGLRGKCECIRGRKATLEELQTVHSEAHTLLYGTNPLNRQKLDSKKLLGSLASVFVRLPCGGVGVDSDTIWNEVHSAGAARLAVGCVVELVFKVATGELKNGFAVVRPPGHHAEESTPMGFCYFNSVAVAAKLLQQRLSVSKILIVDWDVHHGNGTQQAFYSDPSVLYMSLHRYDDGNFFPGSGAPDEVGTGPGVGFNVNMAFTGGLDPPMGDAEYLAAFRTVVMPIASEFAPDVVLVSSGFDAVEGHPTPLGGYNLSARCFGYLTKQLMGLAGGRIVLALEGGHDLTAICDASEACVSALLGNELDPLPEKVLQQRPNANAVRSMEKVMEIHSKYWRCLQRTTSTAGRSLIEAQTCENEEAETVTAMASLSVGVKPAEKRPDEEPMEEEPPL
Chain of Histone deacetylase 2 (Q92769 whole entry): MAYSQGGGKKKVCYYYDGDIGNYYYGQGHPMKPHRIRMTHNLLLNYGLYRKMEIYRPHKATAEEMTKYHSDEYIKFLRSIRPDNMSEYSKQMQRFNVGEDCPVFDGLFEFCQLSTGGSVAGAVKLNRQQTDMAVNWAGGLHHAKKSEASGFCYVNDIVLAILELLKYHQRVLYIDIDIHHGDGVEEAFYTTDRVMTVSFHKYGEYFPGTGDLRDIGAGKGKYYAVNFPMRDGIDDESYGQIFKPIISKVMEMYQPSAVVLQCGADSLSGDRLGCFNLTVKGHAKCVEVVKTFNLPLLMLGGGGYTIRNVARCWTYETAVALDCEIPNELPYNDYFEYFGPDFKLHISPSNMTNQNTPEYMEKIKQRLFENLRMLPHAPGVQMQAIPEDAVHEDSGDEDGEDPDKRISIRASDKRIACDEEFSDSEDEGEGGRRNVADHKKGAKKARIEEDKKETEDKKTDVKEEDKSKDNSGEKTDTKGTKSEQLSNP

SMILES | pIC50 (Histone deacetylase 1) | pIC50 [1] | also measured
CC(C)(C)n1nnnc1CNCc1ccc(C(=O)NO)cc1 | 5.08 | 6.48 | 
O=C(NO)c1ccc(CNCc2nnnn2C2CCCCC2)cc1 | 5.69 | 6.92 | 
O=C(NO)c1ccc(CN(Cc2nnnn2Cc2ccccc2)C(=O)c2ccccc2C(F)(F)F)cc1 | 5.29 | 7.52 | pIC50 (Histone deacetylase 2): 5.65; pIC50 (Histone deacetylase 3): 5.07; pIC50 (Histone deacetylase 4): 4.26; pIC50 (Histone deacetylase 8): 4.83; CLint [2]: 30 µL/min/mg; CLint [3]: 26 µL/min/mg; inhibition [4]: Active; inhibition [5]: inactive; pIC50 (TALL-1): 4.31; pIC50 (CCRF-HSB-2 [6]): 4.29; pIC50 (MOLT-4): 4.37; pIC50 (Jurkat): 4.49; pIC50 (SUP-B15): 4.65; pIC50 (K562): 4.38; Activity (HL-60 [7]): Non-Toxic; Activity (HL-60 [8]): Active; Activity (CCRF-HSB-2 [9]): Non-Toxic; Activity (CCRF-HSB-2 [10]): Active; Activity (CCRF-HSB-2 [11]): Active
O=C(NO)c1ccc(CN(Cc2nnnn2Cc2ccccc2)C(=O)c2ccccc2)cc1 | 5.91 | 7.52 | 
CC(C)c1ccc(C(=O)N(Cc2ccc(C(=O)NO)cc2)Cc2nnnn2Cc2ccccc2)cc1 | 5.75 | 6.49 | 
O=C(NO)c1ccc(CNC(c2ccccc2)c2nnnn2Cc2ccccc2)cc1 (stereo not drawn) | 5.47 | 7.00 | 
CCCCC(NCc1ccc(C(=O)NO)cc1)c1nnnn1Cc1ccccc1 (stereo not drawn) | 5.70 | 6.92 | 
O=C(NO)c1ccc(CNC(c2ccccc2)c2nnnn2C2CCCCC2)cc1 (stereo not drawn) | 5.39 | 6.92 | 
O=C(NO)c1ccc(CN(Cc2nnnn2C2CCCCC2)C(=O)c2ccccc2)cc1 | 5.63 | 7.15 | 
Cc1cc(C)cc(C(=O)N(Cc2ccc(C(=O)NO)cc2)Cc2nnnn2Cc2ccccc2)c1 | 6.05 | 7.10 | 
O=C(NO)c1ccc(CNCc2nnnn2Cc2ccccc2)cc1 | 5.61 | 7.00 | 
Cc1ccccc1C(=O)N(Cc1ccc(C(=O)NO)cc1)Cc1nnnn1C1CCCCC1 | 5.52 | 7.22 | 
